Assay results reported in ChEMBL document CHEMBL4354812, “N-Benzyl/Aryl Substituted Tryptanthrin as Dual Inhibitors of Indoleamine 2,3-Dioxygenase and Tryptophan 2,3-Dioxygenase” (J Med Chem, 2019).
Calls of active or inactive are those of the source. No cut-off for these calls is given here.

Legend:
[1] = target: T1, Tryptophan 2,3-dioxygenase (Homo sapiens, UniProt P48775); assay: Inhibition of human TDO transfected in HEK293 cells assessed as reduction in kynurenine production using L-tryptophan as substrate incubated for 12 hrs; format: cell-based
T1 sequence (P48775 whole entry): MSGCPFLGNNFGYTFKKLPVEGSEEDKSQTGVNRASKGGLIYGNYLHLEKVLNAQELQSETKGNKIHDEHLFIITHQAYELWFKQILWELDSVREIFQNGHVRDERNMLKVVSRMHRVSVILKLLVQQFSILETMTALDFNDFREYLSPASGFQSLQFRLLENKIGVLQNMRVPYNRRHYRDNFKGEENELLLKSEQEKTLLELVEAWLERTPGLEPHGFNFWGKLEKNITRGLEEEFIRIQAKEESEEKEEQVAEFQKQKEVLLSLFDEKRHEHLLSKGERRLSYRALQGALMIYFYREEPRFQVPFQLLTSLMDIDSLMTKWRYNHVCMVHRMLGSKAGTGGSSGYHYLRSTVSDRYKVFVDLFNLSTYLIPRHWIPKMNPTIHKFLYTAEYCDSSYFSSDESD
How it was run: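 U87 MG cells (hIDO2) or HEK293 cells (hTDO) were transiently transfected at 80% confluence, with empty vector as control. After 18 h, cells were seeded 2.5 × 10⁴/well in medium with 200 μM L-Trp. Compound serial dilutions were added after a further 6 h (IDO2) or 12 h (TDO). Reactions were stopped 24 h (IDO2) or 8 h (TDO) later with TCA, heated 65 °C 15 min, and Kyn read with DMAB at 492 nm. IC50 by nonlinear regression.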

[2] = target: T1, Tryptophan 2,3-dioxygenase; assay: Uncompetitive inhibition of recombinant human TDO expressed in Escherichia coli BL21 (DE3) assessed as assessed as inhibition constant using varying concentration of L-tryptophan as substrate by Dixon plot analysis
How it was run: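 Enzymatic assays of the kynurenine-forming reaction were run with varying L-Trp. Ki was derived by plotting [S]/V against inhibitor concentration [I], with inhibition type assigned from the graphical pattern.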

[3] = target: T2, Indoleamine 2,3-dioxygenase 2 (Homo sapiens) (UniProt Q6ZQW0); assay: Binding affinity to human IDO2 at 200 uM by STD NMR spectrometry analysis
T2 sequence (whole entry): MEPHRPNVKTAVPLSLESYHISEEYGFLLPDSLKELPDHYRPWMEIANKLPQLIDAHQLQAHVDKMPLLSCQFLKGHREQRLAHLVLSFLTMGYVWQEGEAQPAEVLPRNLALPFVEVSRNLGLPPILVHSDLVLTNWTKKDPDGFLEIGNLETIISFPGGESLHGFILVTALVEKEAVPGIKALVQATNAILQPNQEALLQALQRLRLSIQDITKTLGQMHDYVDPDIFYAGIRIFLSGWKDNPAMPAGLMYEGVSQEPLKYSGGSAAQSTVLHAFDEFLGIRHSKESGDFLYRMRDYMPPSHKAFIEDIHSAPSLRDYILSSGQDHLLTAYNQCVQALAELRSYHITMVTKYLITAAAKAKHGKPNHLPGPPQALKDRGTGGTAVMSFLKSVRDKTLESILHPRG

Homo sapiens [4] = organism: Homo sapiens; assay: Inhibition of IDO1/TDO in IFNgamma-treated human HeLa cells assessed as T cell proliferation at 1 uM measured after 2 days in presence of IL-2, anti-CD3 and IFN-gamma by CFSE dye based flow cytometry analysis (reference value: 11.7 %); parameters: scale not given: the % may be the effect or the level left
How it was run: (§1)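 CFSE-labelled human PBMC lymphocytes (1 × 10⁶/well) were cocultured with HeLa cells (2 × 10⁵/well), a 5:1 ratio, in 150 U/mL IL-2, 100 ng/mL anti-CD3 and 60 ng/mL IFN-γ. Compound was tested at 40 nM, 200 nM, 500 nM or 1 μM. Proliferation was read by flow cytometry after 2 days, three independent experiments.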

Homo sapiens [5] = organism: Homo sapiens; assay: Inhibition of IDO1/TDO in IFNgamma-treated human HeLa cells assessed as T cell proliferation at 200 nM measured after 2 days in presence of IL-2, anti-CD3 and IFN-gamma by CFSE dye based flow cytometry analysis (reference value: 11.7 %); parameters: scale not given: the % may be the effect or the level left; how it was run: as §1
Mus musculus [6] = assay: In vivo inhibition of IDO1/2/TDO in C57BL/6 mouse assessed as decrease in LPS-stimulated kynurenine pathway by measuring effect on kynurenine level at 60 mg/kg, ig pretreated for 24 hrs with Escherichia coli LPS followed by compound treatment measured at 1 to 30 hrs post-treatment by HPLC analysis; format: functional, organism-based
How it was run: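 C57BL/6 mice were given ip saline or E. coli LPS 5 mg/kg. 24 h later they received ig 60 mg/kg compound or 0.5% CMC-Na. Blood was taken at 1, 6, 12, 24 and 30 h after dosing. Serum Trp and Kyn were measured by HPLC and the Kyn/Trp ratio calculated. n = 3–5 mice/group.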

Rattus norvegicus = assay: In vivo inhibition of IDO1/2/TDO in Sprague-Dawley rat assessed as decrease in kynurenine/tryptophan ratio in lung at 30 mg/kg, ig administered as single dose by LC-MS analysis; format: functional, organism-based
How it was run: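 Naive SD rats received a single ig dose of 30 mg/kg in 0.5% CMC-Na, with vehicle as control. Lungs were dissected and Trp and Kyn quantified by LC–MS, with the Kyn/Trp ratio calculated. n = 3–4 rats/group.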

[7] = tested on: Lewis lung carcinoma cell line; assay: Antitumor activity against mouse LLC cells implanted in C57BL/6 mouse assessed as reduction in tumor weight at 45 mg/kg, po qd administered for 2 weeks and measured post-treatment; format: functional, organism-based
How it was run: (§2)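 Tumor cells (LLC, or H22 ascites cells after two intraperitoneal passages in Kunming mice) injected sc into the right forelimb at 2 × 10⁶ per mouse, in female 6–8-week C57BL/6 or Kunming mice. Oral dosing once daily began at 5 mm tumor diameter and continued 2 weeks. Vehicle was 0.5% CMC-Na. Volume was read by caliper every 2 days as long × short²/2. Tumors were weighed at sacrifice. n = 9–10/group.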

[8] = tested on: Lewis lung carcinoma cell line; assay: Antitumor activity against mouse LLC cells implanted in C57BL/6 mouse assessed as reduction in tumor volume at 45 mg/kg, po qd administered for 2 weeks and measured at 2 days interval during compound dosing relative to control; format: functional; parameters: scale not given: the % may be the effect or the level left; how it was run: as §2
H22 [9] = assay: Antitumor activity against mouse H22 cells implanted in Kunming mouse assessed as reduction in tumor volume at 45 mg/kg, po qd administered for 2 weeks and measured at 2 days interval during compound dosing relative to control; format: functional; parameters: scale not given: the % may be the effect or the level left; how it was run: as §2
H22 [10] = assay: Antitumor activity against mouse H22 cells implanted in Kunming mouse assessed as reduction in tumor weight at 45 mg/kg, po qd administered for 2 weeks and measured post-treatment relative to control; format: functional; parameters: scale not given: the % may be the effect or the level left; how it was run: as §2
Mus musculus [11] = assay: In vivo blockade of kynurenine pathway in C57BL/6 mouse implanted with mouse LLC cells assessed as decrease in kynurenine level in tumor at 45 mg/kg, po qd for 2 weeks by LC-MS analysis; format: functional, organism-based
How it was run: (§3)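 LLC tumor-bearing C57BL/6 mice received oral dosing once daily in 0.5% CMC-Na for 2 weeks. Tumors were dissected and Trp and Kyn measured by LC–MS on a C18 column with acetonitrile/0.1% formic acid gradient (5–80%), positive ion mode, m/z 205 (Trp) and 209 (Kyn), metronidazole internal standard. Kyn/Trp ratio calculated. n = 4–6/group.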

Mus musculus [12] = assay: In vivo blockade of kynurenine pathway in C57BL/6 mouse implanted with mouse LLC cells assessed as increase in tryptophan level in tumor at 45 mg/kg, po qd for 2 weeks by LC-MS analysis; format: functional, organism-based; how it was run: as §3
Mus musculus [13] = assay: In vivo blockade of kynurenine pathway in Kunming mouse implanted with mouse H22 cells assessed as decrease in kynurenine level in serum at 45 mg/kg, po qd for 2 weeks by HPLC analysis; format: functional, organism-based
How it was run: (§4)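 H22 tumor-bearing Kunming mice received oral dosing once daily in 0.5% CMC-Na for 2 weeks. Serum Trp and Kyn were measured by HPLC on a C18 column with 15 mM sodium acetate (pH 3.6) containing 4% acetonitrile, UV detection at 280 and 360 nm. Kyn/Trp ratio calculated. n = 9–10/group.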

Mus musculus [14] = assay: In vivo blockade of kynurenine pathway in Kunming mouse implanted with mouse H22 cells assessed as increase in tryptophan level in serum at 45 mg/kg, po qd for 2 weeks by HPLC analysis; format: functional, organism-based; how it was run: as §4

IC50 [1]: 90 nM
Ki [2]: 310 nM
Activity [3]: Active
Activity (Homo sapiens [4]): 52.8%
Activity (Homo sapiens [5]): 39.8%
SMILES: CN1CCN(Cc2ccc3nc4n(c(=O)c3c2)-c2ccc(F)cc2C4=O)CC1
inhibition (Mus musculus [6]): inactive
inhibition (Rattus norvegicus): Active
Activity [7]: Active
Activity [8]: 56.2%
Activity (H22 [9]): 47.3%
Activity (H22 [10]): 55.4%
Activity (Mus musculus [11]): Active
Activity (Mus musculus [12]): inactive
Activity (Mus musculus [13]): Active
Activity (Mus musculus [14]): Active
